Measured values collected from several papers.
Protocols differ between the studies behind these lines.
Target: Calcium/calmodulin-dependent protein kinase type 1 (CAMK1, Homo sapiens, UniProt Q14012)

SMILES | effect on | method | concentration | remaining binding [%]
N[C@H]1CCN(c2nccc(-c3cnn4ncccc34)n2)C1 | binding |  | 1 µM | 88
COc1ncc2cc3ccccc3nc2c1C#N | cell-free assay | competition with immobilised ligand | 5 µM | 100
CCN1CCN(Cc2ccc(C(=O)Nc3ccc(C)c(Oc4ccc5c(c4)CC(=O)N5)c3)cc2C(F)(F)F)CC1 | binding | competition with immobilised ligand | 1 µM | 100
c1cncc(-c2cccc(Nc3nccc(NC4CCCCC4)n3)c2)c1 | binding | competition with immobilised ligand | 10 µM | 53
CN(C)c1ncc(F)c(-c2cnn3ncccc23)n1 | binding |  | 1 µM | 86
C[C@H](c1ccc(F)cc1)N(Cc1cccc(C(=O)O)c1)C(=O)c1cnc2ccccc2c1 | cell-free assay | competition with immobilised ligand | 1 µM | 100
O=C(c1ccc(Nc2ncc(Cl)c(-c3cc4ccccc4s3)n2)cc1)N1CCC(N2CCCC2)CC1 | binding | competition with immobilised ligand | 1 µM | 58
F[C@@H]1CCN(c2nccc(-c3cnn4ncccc34)n2)C1 | binding |  | 1 µM | 100
O=C(NCC1CCOCC1)c1n[nH]cc1NC(=O)c1c(F)cccc1F | binding | competition with immobilised ligand | 1 µM | 88
c1cnn2ncc(-c3ccnc(N4CCC45COC5)n3)c2c1 | binding |  | 1 µM | 80
C[C@@H](c1cccc(C#N)c1)n1cc(Cl)cc(C(N)=O)c1=N | cell-free assay | competition with immobilised ligand | 1 µM | 100
O=C(c1ccc(Nc2nccc(-c3cc4ccccc4s3)n2)cc1)N1CCC(N2CCCC2)CC1 | binding | competition with immobilised ligand | 1 µM | 71
CO[C@H]1CC[C@H](CNc2ccc(S(=O)(=O)NC(=O)c3ccc(N4CCN(CC5=C(c6ccc(Cl)cc6)CC(C)(C)CC5)CC4)cc3Oc3cnc4[nH]ccc4c3)cc2[N+](=O)[O-])CC1 | cell-free assay | competition with immobilised ligand | 1 µM | 88
C[C@@H]1CCN(c2nccc(-c3cnn4ncccc34)n2)C1 | binding |  | 1 µM | 87
COc1ccc2c(c1)O[C@H](c1ccc(OC)c(OC)c1)C[C@@H]2NC(=O)C1(c2ccc3c(c2)OC(F)(F)O3)CC1 | cell-free assay | competition with immobilised ligand | 1 µM | 100
CNC(=O)[C@@H]1CC[C@@H](n2c(-c3ccc4cnccc4c3)nc3ccc(C(=O)NCc4cccc(C(N)=O)c4)cc32)C1 | binding | competition with immobilised ligand | 1 µM | 99
C=CC(=O)N1CCC(C(=O)NCC(=O)N2CCN(c3nc(-c4cnc(N)nc4C(F)F)nc(N4CCOCC4)n3)CC2)CC1 | binding | competition with immobilised ligand | 1 µM | 86
Cn1cc(Cl)c2c(Oc3c(F)cc(Nc4cc(Cl)nc(N)n4)cc3F)ccnc21 | cell-free assay | competition with immobilised ligand | 0.1 µM | 100
CC1CCCN1c1nccc(-c2cnn3ncccc23)n1 (stereo not drawn) | binding |  | 1 µM | 98
O=C(NCCCN1CCOCC1)c1ccc(Nc2nccc(-c3cc4ccccc4s3)n2)cc1 | binding | competition with immobilised ligand | 1 µM | 75
CCCOc1ccc([C@H]2[C@H](C(=O)O)[C@@H](c3ccc4c(c3)OCO4)CN2CC(=O)Nc2c(CC)cccc2CC)cc1 | cell-free assay | competition with immobilised ligand | 1 µM | 93
